This is a sample that favours compounds with a hit; in the whole collection about 5.2% have one here.
HCV core dimer = inhibitors of HCV core protein dimerization, primary screen, biochemical, TR-FRET, high-throughput. TR-FRET GST/Flag-core106 dimerization, 1536-well. inhibition, % at 5 µM. hit rate 0.33% among 300,000;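 active means inhibition above the mean of all tested compounds plus 3 SD, set per screening campaign, cut at about 45% in these data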
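Assay system: GST-tagged and Flag-tagged HCV core protein residues 1-106 / Times: compound-protein-antibody incubation 4 h at 22.5 °C / Signal: time-resolved FRET, ex 340 nm, em 617 and 671 nm / Evaluation: % inhibition based on acceptor/donor emission ratio / Benchmarks: wells lacking GST-core106 and wells with excess unlabelled core106 / Repeats: singlicate, one well per compound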
PfM18AAP inh = PfM18AAP inhibitors, malaria aminopeptidase, primary screen, biochemical, QFRET, recombinant enzyme; AID 1822, 2009; hit rate 1.2% among 290,000; M18 aspartyl aminopeptidase (Plasmodium falciparum 3D7); H-Glu-NHMec fluorogenic cleavage; inhibition, % at 7.35 µM;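 active means inhibition above the campaign mean inhibition over all tested compounds plus 3 SD, cut at about 28% in these data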;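 further: 0% = plate median of test compound wells and 100% = 2 mM ZnCl2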
EBNA-1 inhibitor = EBNA-1 DNA-binding inhibitors, primary screen, biochemical, fluorescence polarization. hit rate 0.34% among 300,000. inhibition, % at 14.8 µM. AID 1950, 2009; in the data active means inhibition above about 28%
ALR H2O2 inh = inhibitors of human ALR sulfhydryl oxidase, primary screen, biochemical, H2O2 detection, HRP-luminol luminescence, single point; FAD-linked sulfhydryl oxidase ALR (Homo sapiens), P55789; purified ALR, DTT oxidation; inhibition, % (test concentration not listed); hit rate 3.8% among 290,000;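 active means mean replicate inhibition above about 79%, with every replicate also reaching it, limit read from the data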
Target sequence (P55789 whole entry, looked up): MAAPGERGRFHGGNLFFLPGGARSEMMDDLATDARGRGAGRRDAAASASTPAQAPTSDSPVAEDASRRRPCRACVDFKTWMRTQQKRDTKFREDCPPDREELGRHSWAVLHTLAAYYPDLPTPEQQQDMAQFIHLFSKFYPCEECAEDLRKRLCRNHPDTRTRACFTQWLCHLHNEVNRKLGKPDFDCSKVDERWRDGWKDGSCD
HCV NS3 hel inh = inhibitors of HCV NS3 helicase, primary screen, biochemical, Cy5 molecular beacon fluorescence | Hepatitis C virus NS3 helicase | NS3 helicase DNA unwinding | hit rate 0.56% among 290,000 | inhibition, % at 10.9 µM;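 active means inhibition above the mean of all tested compounds plus 3 SD, set per campaign, cut at about 35% in these data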;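 further: 0% = DMSO wells and 100% = thioflavine S control wells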
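Assay system: hepatitis C virus NS3 helicase domain fragment enzyme. Also added: annealed dual-labelled DNA beacon duplex, ATP-started. Timing: 1 h reaction at 25 °C, ATP-initiated. Technique: Cy5 fluorescence at 0 and 60 min, beacon hairpin quenching. Evaluation: % inhibition of unwinding. Replication: one well per compound.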
ZTA counter = ZTA (EBV) inhibition in EBNA-1 counter-screen | hit rate 0.15% among 320,000 | ZTA-DNA binding, fluorescence polarization | P03206 | inhibition, % at 11 µM; in the data active means inhibition above about 33%
Target sequence (P03206 whole entry, looked up): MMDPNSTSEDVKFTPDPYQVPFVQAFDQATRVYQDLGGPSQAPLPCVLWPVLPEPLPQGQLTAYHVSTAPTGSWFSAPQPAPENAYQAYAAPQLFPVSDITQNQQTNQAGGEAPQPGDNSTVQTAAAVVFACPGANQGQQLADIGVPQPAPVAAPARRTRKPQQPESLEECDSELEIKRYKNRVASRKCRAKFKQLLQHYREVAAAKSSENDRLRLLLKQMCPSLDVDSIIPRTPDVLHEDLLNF
* = called active by the depositor; · = not tested or not shown.

SMILES | HCV core dimer | PfM18AAP inh | EBNA-1 inhibitor | ALR H2O2 inh | HCV NS3 hel inh | ZTA counter
COc1ccc(CN(C)C(=O)c2cc(S(=O)(=O)Nc3ccccc3F)ccc2C)c(OC)c1 | -4 | 9 | -7 | 18 | 9 | 4
Cc1cc(Cc2ccc(N)c(C)c2)ccc1N | -3 | 1 | -13 | 81* | -7 | 8
Cc1ccc(N/N=C/c2c(O)cc(C)oc2=O)cc1 | -33 | 12 | 0 | 99* | 8 | -15
O=C(Nc1ccc(NC(=S)NC(=O)c2ccco2)cc1)c1ccccc1 | 9 | 2 | 5 | -14 | -2 | -3
CC(=O)Nc1ccc(C(=O)OCC(=O)N2CCN(C(=O)c3ccco3)CC2)cc1 | · | · | · | -1 | · | 3
Cc1nn(CCc2n[nH]c(=S)n2-c2ccc(F)c(Cl)c2)c(C)c1[N+](=O)[O-] | -2 | 18 | -3 | 92* | 1 | 9
Cc1[nH]c(=S)sc1Cc1ccc(Cl)c(Cl)c1 | -4 | 6 | 3 | 96* | 11 | -3
CCc1c(O)nc(SCC(=O)Nc2nc3ccccc3s2)n(-c2ccc(C)cc2)c1=O | -3 | 3 | 0 | 98* | 8 | 10
CN(Cc1c(C(=O)N/N=C/c2ccc(O)cc2)nnn1-c1nonc1N)c1ccccc1 | -6 | 9 | -5 | 100* | 19 | -6
CCc1c(C)nc(N2CCN(c3cccc(OC)c3)CC2)[nH]c1=O | 6 | 1 | -3 | 98* | -1 | -9
NCCc1nnc(SCC(=O)Nc2ccc(Br)cc2)o1 | 6 | 4 | 8 | 98* | 6 | 2
COc1ccc([C@@H]2CC=C(C(=O)O)[C@H](c3ccc(F)cc3)N2S(=O)(=O)c2ccc(Cl)cc2)cc1 | 16 | · | 8 | 36 | · | 4
O=C(Nc1cccnc1Cl)C1=NN(c2ccccc2)C(=O)CC1 | -6 | -8 | -1 | -4 | 8 | 4
Cc1cccc(NC(=O)c2ccc(C)c(S(=O)(=O)N3CCCCC3)c2)n1 | 1 | · | 3 | -5 | · | 13
CN(NC1CC(=O)N(c2ccccc2)C1=O)c1ccccc1 (stereo not given) | -2 | -3 | -2 | 97* | 9 | -5
O=C(CSc1nnnn1-c1ccccc1)NC(=O)NCc1ccco1 | 60* | 2 | -10 | 7 | 7 | -2
Cn1c(=O)[nH]c(=O)c2c1nc(NCCO)n2CCOc1ccccc1 | -9 | -13 | 8 | 13 | -7 | 13
COC(=O)/C=C/C(=O)N1CCN(c2ccccc2C)CC1 | 1 | 0 | 6 | 98* | -2 | 0
CC(C)Oc1ccc(/C(O)=C2/C(=O)C(=O)N(CCN3CCNCC3)C2c2ccc(C(C)C)cc2)cc1 (stereo not given) | 11 | 7 | 4 | -13 | -9 | 7
CN(C)C(=O)C[n+]1ccc(C(N)=O)cc1 | -6 | -6 | 1 | 3 | 7 | 13
COc1ccc(NC(=O)CSc2nc(N)c(NC(=O)c3ccccc3F)c(=O)[nH]2)cc1 | 1 | -3 | 14 | -2 | -15 | 1
O=C(NCC(c1ccco1)N1CCCC1)c1cccc(S(=O)(=O)Nc2ccc(F)cc2)c1 (stereo not given) | · | · | · | · | · | -1
Cc1ccc(CN(C)C(=O)C2CCC(=O)N(CCc3ccccc3)C2)o1 (stereo not given) | · | -45 | · | · | 3 | ·
O=C(C1CCCN(S(=O)(=O)c2ccc(Br)cc2)C1)N1CCN(Cc2ccccc2)CC1 (stereo not given) | 1 | -1 | -4 | -4 | -16 | -12
COc1ccc(C(=O)CSc2nnc(-c3cccs3)n2-c2ccccc2)cc1 | -32 | -4 | 3 | -1 | -5 | 9
COc1ccc(N2C(=S)NC3N2C(=S)NC3(C)c2ccccc2)cc1 (stereo not given) | -11 | 15 | 0 | 98* | -5 | -19
COc1cccc(Nc2ccc(C(=O)O)cc2N)c1 | -15 | 5 | -14 | 99* | 22 | 7
Cc1noc(C)c1NC(=O)Nc1ccc2c(c1)C(=O)N([C@H](C)CO)C[C@H](C)[C@@H](CN(C)S(=O)(=O)c1ccccc1)O2 | · | · | · | 1 | · | ·
CC(=O)Nc1ccc(-c2csc(N/N=C(/C)c3ccccc3)n2)cc1 | 6 | 21 | 4 | 99* | 1 | 14
Cc1csc(=O)n1CC(=O)OCc1nnc(-c2ccccc2)o1 | 3 | · | -9 | 7 | · | -12
